Measured values: publication PMC3783659 (Bioorganic & medicinal chemistry letters, 2013)

Target: KIX-KID interaction (Homo sapiens, UniProt P16220+Q92793)
Assay: KIX-KID split renilla luciferase
Type: biochemical
In short: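 RLuc split into N-terminal (RLucN) and C-terminal (RLucC) halves. RLucC-KIX and KID-RLucN fusions combined with a range of test compound concentrations (top 50 or 100 μM) at 4 °C. Residual RLuc luminescence read after 20 h. Stocks in DMSO, or DMF for one unstable compound. IC50 in μM from at least two independent experiments, each in duplicate.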

Sequence of KIX-KID interaction (Q92793 587-666 limits assumed): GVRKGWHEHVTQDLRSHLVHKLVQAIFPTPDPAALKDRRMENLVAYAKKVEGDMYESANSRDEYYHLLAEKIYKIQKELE
Sequence of KIX-KID interaction (P16220 87-146 limits assumed): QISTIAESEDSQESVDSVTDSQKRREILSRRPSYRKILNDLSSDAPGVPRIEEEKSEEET

KIX-KID inhibition (IC50) (split RLuc assay, 4 °C, 20 h incubation, mean ± SD)	SMILES	Inhibition of KIX-KID interaction in initial screen (NCI diversity set screen at 10 μM)
inactive	O=[N+]([O-])c1cc(NCc2cccc3nonc23)ccc1Cl [9a]	
	O=[N+]([O-])c1ccc(Sc2cccc[n+]2[O-])c2nonc12 [compound 1, 2-[(7-nitrobenzo[c][1,2,5]oxadiazol-4-yl)thio]pyridine 1-oxide]	consistently shown to efficaciously inhibit KIX-KID interaction
